This is a sample that favours compounds with a hit; in the whole collection about 4.2% have one here.
GalR3 antag = antagonists of human GalR3; O60755; HEK293 GalR3-CNG cAMP membrane potential fluorescence; galR3 body fused to GalR1 C-terminus; inhibition, % at 3 µM; hit rate 0.44% among 360,000; AID 651719;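 active means inhibition above the screen-wide average plus 3 SD, cut at about 13% in these data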;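 further: forskolin and galanin both at EC90 stimulate the cells; cAMP rise reported by CNG channel membrane potential dye signal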
TAAR1 ag = human TAAR1 agonism; AID 624467; activation, % at 3 µM; hit rate 0.99% among 360,000; CHO RD-HGA16 TAAR1, Fluo-8 calcium fluorescence; vehicle wells 0%, saturating PEA agonist 100%; Q96RJ0;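 active means activation above the mean activation of all test compounds in the run plus 3 SD, cut at about 38% in these data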
Target sequence (Q96RJ0 whole entry, looked up): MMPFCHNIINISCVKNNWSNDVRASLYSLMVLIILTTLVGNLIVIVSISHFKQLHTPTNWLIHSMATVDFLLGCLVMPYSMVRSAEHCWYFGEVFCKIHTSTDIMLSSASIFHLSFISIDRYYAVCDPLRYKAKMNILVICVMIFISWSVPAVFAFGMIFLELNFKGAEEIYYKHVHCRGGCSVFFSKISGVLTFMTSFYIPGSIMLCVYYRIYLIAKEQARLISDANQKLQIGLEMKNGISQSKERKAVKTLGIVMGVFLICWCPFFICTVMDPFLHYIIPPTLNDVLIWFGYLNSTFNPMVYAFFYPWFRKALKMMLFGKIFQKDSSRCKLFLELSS
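Test system: RD-HGA16 (CHO) cells co-expressing Gα16 and hTAAR1 / Benchmarks: DMSO vehicle as 0%, PEA at EC100 as 100% / Repeats: no replicates (n 1) / Measure: % activation from peak over basal fluorescence ratio, DMSO-to-PEA scaled / Timing: 17-24 h plating, Fluo-8 75 min 37 °C, 30 min RT / Technique: kinetic Fluo-8 calcium fluorescence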
TAAR1 antagonist = human TAAR1 antagonism; Q96RJ0; CHO RD-HGA16 TAAR1, Fluo-8 calcium fluorescence, antagonist; inhibition, % at 3 µM; hit rate 1.5% among 360,000; AID 624466;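 active means inhibition above a per-plate cutoff, the mean inhibition of test compounds on that plate plus 3 SD, cut at about 49% in these data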
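Material: RD-HGA16 CHO cells with stable hTAAR1 and Gα16; Dosing: single nominal final test compound concentration of 3 µM; Schedule: seeding 17-24 h prior, 75-min 37 °C, 30-min RT dye loading; Detection: kinetic Fluo-8 calcium fluorescence measurement; Measure: % inhibition from peak post-agonist over basal fluorescence ratio; Benchmarks: vehicle and agonist controls.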
OX1R antag-1 = antagonists of human orexin 1 receptor (OX1R). O43613. OX1R-expressing cells, FRET antagonist read-out. inhibition, % at 6.6 µM. hit rate 1.8% among 330,000; in the data active means inhibition mostly above about 38%, no sharp cut-off; inactive means mostly below about 40%
CHO parental Ca = counter-screen for OX1R antagonists: effect in parental CHO cells | parental CHO-K1, ATP-induced calcium, Fluo-8 fluorescence | inhibition, % at 5.6 µM | hit rate 0.63% among 330,000 | AID 463079;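 active means inhibition above that plate's mean sample inhibition plus 3 SD, cut at about 26% in these data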
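Material: parental CHO cells / Compound: single nominal dose of 5.6 µM per compound / Signal: Fluo-8 fluorescence / Replicates: singlicate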
OX1R antag-2 = human HCRTR1 antagonism; O43613; CHO/OX1R cells, Fluo-8 calcium fluorescence, orexin A; inhibition, % at 5 µM; hit rate 0.43% among 330,000;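 active means inhibition above its plate's threshold, mean inhibition of all tested compounds on the plate plus 3 SD, cut at about 37% in these data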
GalR3 conf = confirmation of human galanin receptor 3 antagonists | shares compounds with GalR3 antag | HEK293 GalR3 CNG cAMP biosensor, membrane potential fluorescence; galR3 fused to GalR1 carboxy tail; challenged with forskolin and galanin at EC90 | inhibition, % at 3 µM | hit rate 59% among 1,600 | AID 652245;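 active means inhibition above the primary screen's cutoff, the mean inhibition of all screened compounds plus 3 SD, cut at about 13% in these data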
CNG parental = counter-screen for GalR3 antagonists: nonspecific agonists in parental HEK-CNG cells | shares compounds with GalR3 antag | HEK293-CNG parental cells, cAMP membrane potential fluorescence; normalised: DMSO wells 0%, forskolin wells 100% | activation, % at 3 µM | hit rate 10% among 1,600 | AID 652268; in the data active means activation above about 1.3%
Each line names hits and unclear results; the compound was inactive in the other large screens (follow-up assays come after a bar, where shown).

CC(=O)Oc1ccc2c(c1)OC(c1ccccc1)CC21CC(C)(C)NC(=S)N1 (stereo not drawn)	none (no result: GalR3 antag) | GalR3 conf inactive | CNG parental inactive
O=C(Cc1nc(=O)c2ccccc2s1)Nc1ccccc1	none
COc1cc(OC)cc(-c2c(C#Cc3ccsc3)c3cc(-c4ccc(C(N)=O)cc4)ccc3n2C)c1	none (no result: GalR3 antag) | GalR3 conf inactive | CNG parental inactive
CCNC(=S)NNC(=O)c1cc(-c2ccc(OCC)cc2)nc2ccccc12	none
CN(C)S(=O)(=O)N1CCC(Oc2cccc(C(=O)NC3CCCCC3)c2)CC1	GalR3 antag 14 | GalR3 conf 62 | CNG parental inactive
CCC(=O)Nc1ccc(Br)c(Cl)c1	none
COc1cc(C(=O)N/N=C/c2ccc3c(c2)c2ccccc2n3C)ccc1O	none (no result: OX1R antag-1, CHO parental Ca, OX1R antag-2)
Cc1ccc(OCC(=O)Nc2ccccc2[N+](=O)[O-])c(Br)c1	none
Cc1ccc(C2=NNC(=O)C(c3c[nH]c4ccccc34)C2)cc1 (stereo not drawn)	none
O=C(Nc1ccc(F)cc1)c1ccc(CN2CCc3ccccc3C2)cc1	GalR3 antag 103 | GalR3 conf 104 | CNG parental inactive
CC(C)c1ccc(NC2CCCN(C(=O)c3n[nH]c4c3CCC4)C2)cc1 (stereo not drawn)	GalR3 antag 31 | GalR3 conf 36 | CNG parental inactive
Cc1ccc(/C=C/C(=O)O)cc1S(=O)(=O)N1CCc2ccccc2C1	GalR3 antag 15 | GalR3 conf inactive | CNG parental inactive
Clc1cccc(CNCCNCc2cccc(Cl)c2)c1	GalR3 antag 22 | GalR3 conf inactive | CNG parental 2.5
O=C(NCC(=O)N1CCN(c2ccccc2)CC1)c1ccc(Cl)cc1	GalR3 antag 13.7 | GalR3 conf inactive | CNG parental inactive
COCCNC(=O)C/C(C)=N/NC(=O)C(=O)NC1CCCCC1	GalR3 antag 12.7 | GalR3 conf inactive | CNG parental inactive
Cc1cc(CN(C)C(=O)c2cc(COc3ccc4ncccc4c3)on2)on1	GalR3 antag 37, CHO parental Ca 29 | GalR3 conf 69 | CNG parental inactive
COc1ccc(/C=C/C(=O)O)cc1S(=O)(=O)N1CCc2ccccc2C1	none (no result: GalR3 antag) | GalR3 conf inactive | CNG parental inactive
O=C(COC(=O)c1ccc([N+](=O)[O-])s1)NC(c1ccccc1)c1ccccc1	GalR3 antag 22 | GalR3 conf inactive | CNG parental inactive
Cc1cc(Br)c(OCc2ccc(C(=O)N/N=C3\CC4CC=CC34)cc2)c(Br)c1 (stereo not drawn)	GalR3 antag 27 | GalR3 conf 46 | CNG parental inactive
CSc1cccc(NC(=O)c2ccc(CN3CCc4ccccc4C3)cc2)c1	GalR3 antag 47 | GalR3 conf 104 | CNG parental inactive
O=[N+]([O-])c1ccc2c(c1)C(N1CCN(CCO)CC1)Cc1ccc(F)cc1S2 (stereo not drawn)	none (no result: OX1R antag-1, CHO parental Ca, OX1R antag-2)
CCN(CC)S(=O)(=O)c1ccc(Cl)c(NC(=O)COC(=O)c2cccn2C)c1	GalR3 antag 65 | GalR3 conf inactive | CNG parental inactive
COc1ccc2oc(C)c(C(=O)c3ccccc3)c2c1	none
